Source: ChEMBL document CHEMBL2311304, “Design, synthesis and in vitro and in vivo antitumor activities of novel bivalent β-carbolines” (Eur J Med Chem, 2013)

What was measured:
Type in all cases: functional, cell-based
A-375 = experiment: Cytotoxicity against human malignant melanoma A375 cells assessed as reduction in optical density by MTT assay
Procedure, shortened: (§1)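 Cells were cultured in RPMI-1640 with 10% (v/v) fetal calf serum, 100 µg ml-1 penicillin and 100 µg ml-1 streptomycin at 37 °C in humidified 5% CO2. Compounds were dissolved in DMSO, with final DMSO at 2% (v/v) or lower. MTT staining was used, with three replicate wells per point. IC50 is the concentration giving a 50% drop in optical density versus untreated cells.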

SK-OV-3 = experiment: Cytotoxicity against human ovary adenocarcinoma SKOV3 cells assessed as reduction in optical density by MTT assay; conditions: SK-OV-3, Female gonad; procedure, shortened: as §1
BGC-823 = experiment: Cytotoxicity against human gastric carcinoma BGC823 cells assessed as reduction in optical density by MTT assay; procedure, shortened: as §1
769-P = experiment: Cytotoxicity against human renal carcinoma 769-P cells assessed as reduction in optical density by MTT assay; procedure, shortened: as §1
KB = experiment: Cytotoxicity against human epidermoid carcinoma of the nasopharynx KB cells assessed as reduction in optical density by MTT assay; procedure, shortened: as §1

| SMILES | IC50 (A-375) | IC50 (SK-OV-3) | IC50 (BGC-823) | IC50 (769-P) | IC50 (KB) |
| --- | --- | --- | --- | --- | --- |
| COc1cc(-c2nccc3c4ccccc4n(CCCCCCCn4c5ccccc5c5ccnc(-c6cc(OC)c(OC)c(OC)c6)c54)c23)cc(OC)c1OC | 4 µM | > 200 µM | > 200 µM | 3.3 µM | 7.6 µM |
| CCOC(=O)c1cc2c3ccccc3n(CCCCCCn3c4ccccc4c4cc(C(=O)OCC)nc(-c5cc(OC)c(OC)c(OC)c5)c43)c2c(-c2cc(OC)c(OC)c(OC)c2)n1 | > 200 µM | > 200 µM | > 200 µM | > 200 µM | > 200 µM |
| CCOC(=O)c1cc2c3ccccc3n(CCCCCCCCCn3c4ccccc4c4cc(C(=O)OCC)nc(-c5cc(OC)c(OC)c(OC)c5)c43)c2c(-c2cc(OC)c(OC)c(OC)c2)n1 | > 200 µM | > 200 µM | > 200 µM | > 200 µM | > 200 µM |
| Cc1nccc2c3cc(Br)ccc3n(CCCCCn3c4ccc(Br)cc4c4ccnc(C)c43)c12 | > 200 µM | > 200 µM | > 200 µM | 4.3 µM | > 200 µM |
| Cc1nccc2c3cc(Br)ccc3n(CCCCCCn3c4ccc(Br)cc4c4ccnc(C)c43)c12 | > 200 µM | 63.4 µM | > 200 µM | > 200 µM | > 200 µM |
| COc1ccc2c3ccnc(C)c3n(CCCCCn3c4cc(OC)ccc4c4ccnc(C)c43)c2c1 | < 1.4 µM | 1.7 µM | 58.6 µM | 81 µM | 5 µM |
| COc1ccc2c3ccnc(C)c3n(CCCCCCn3c4cc(OC)ccc4c4ccnc(C)c43)c2c1 | 35.3 µM | 11.7 µM | > 200 µM | > 200 µM | 155 µM |
| COc1ccc2c3ccnc(C)c3n(CCCCCCCn3c4cc(OC)ccc4c4ccnc(C)c43)c2c1 | 113 µM | 10.2 µM | 104 µM | 114 µM | 38.6 µM |
| COc1ccc2c3ccnc(C)c3n(CCCCCCCCn3c4cc(OC)ccc4c4ccnc(C)c43)c2c1 | 6.2 µM | 7.1 µM | 75.7 µM | 65.6 µM | 2.8 µM |
| CCCCOc1ccc2c3ccnc(C)c3n(CCCCn3c4cc(OCCCC)ccc4c4ccnc(C)c43)c2c1 | 3.8 µM | 5.5 µM | 8.5 µM | > 200 µM | 6.8 µM |
| CCCCOc1ccc2c3ccnc(C)c3n(CCCCCCn3c4cc(OCCCC)ccc4c4ccnc(C)c43)c2c1 | > 200 µM | > 200 µM | > 200 µM | 56 µM | > 200 µM |
| Cc1nccc2c3ccc(OC(C)C)cc3n(CCCCCCCCCn3c4cc(OC(C)C)ccc4c4ccnc(C)c43)c12 | 43.3 µM | 101 µM | > 200 µM | 40 µM | 112 µM |
| CC(C)c1nccc2c3ccccc3n(CCCCCCn3c4ccccc4c4ccnc(C(C)C)c43)c12 | 53.5 µM | 31.8 µM | > 200 µM | 18.5 µM | > 200 µM |
| CC(C)c1nccc2c3ccccc3n(CCCCCCCCCCn3c4ccccc4c4ccnc(C(C)C)c43)c12 | 19.6 µM | > 200 µM | > 200 µM | 4.6 µM | > 200 µM |
| c1ccc2c(c1)c1ccnc(-c3ccsc3)c1n2CCCCCCn1c2ccccc2c2ccnc(-c3ccsc3)c21 | > 200 µM | > 200 µM | > 200 µM | > 200 µM | > 200 µM |
| c1ccc2c(c1)c1ccnc(-c3ccsc3)c1n2CCCCCCCCn1c2ccccc2c2ccnc(-c3ccsc3)c21 | 32.1 µM | > 200 µM | > 200 µM | > 200 µM | > 200 µM |
